For 23 molecules, Activity and IC50 results are on record in ChEMBL document CHEMBL4680176, “Identification of DOT1L inhibitors by structure-based virtual screening adapted from a nucleoside-focused library” (Eur J Med Chem, 2020).

Assay [1] deals with T1, Histone-lysine N-methyltransferase, H3 lysine-79 specific (Homo sapiens, UniProt Q8TEK3). The assay is described as follows: Binding affinity to recombinant human N-terminal GST-tagged DOT1L (1 to 420 residues) expressed in Escherichia coli BL21 (DE3) assessed as increase in melting temperature at 100 uM incubated for 1 min by 1,8-ANS probe based thermal shift assay.
Target sequence in this assay (Q8TEK3 whole entry, looked up, the tested form may be a part): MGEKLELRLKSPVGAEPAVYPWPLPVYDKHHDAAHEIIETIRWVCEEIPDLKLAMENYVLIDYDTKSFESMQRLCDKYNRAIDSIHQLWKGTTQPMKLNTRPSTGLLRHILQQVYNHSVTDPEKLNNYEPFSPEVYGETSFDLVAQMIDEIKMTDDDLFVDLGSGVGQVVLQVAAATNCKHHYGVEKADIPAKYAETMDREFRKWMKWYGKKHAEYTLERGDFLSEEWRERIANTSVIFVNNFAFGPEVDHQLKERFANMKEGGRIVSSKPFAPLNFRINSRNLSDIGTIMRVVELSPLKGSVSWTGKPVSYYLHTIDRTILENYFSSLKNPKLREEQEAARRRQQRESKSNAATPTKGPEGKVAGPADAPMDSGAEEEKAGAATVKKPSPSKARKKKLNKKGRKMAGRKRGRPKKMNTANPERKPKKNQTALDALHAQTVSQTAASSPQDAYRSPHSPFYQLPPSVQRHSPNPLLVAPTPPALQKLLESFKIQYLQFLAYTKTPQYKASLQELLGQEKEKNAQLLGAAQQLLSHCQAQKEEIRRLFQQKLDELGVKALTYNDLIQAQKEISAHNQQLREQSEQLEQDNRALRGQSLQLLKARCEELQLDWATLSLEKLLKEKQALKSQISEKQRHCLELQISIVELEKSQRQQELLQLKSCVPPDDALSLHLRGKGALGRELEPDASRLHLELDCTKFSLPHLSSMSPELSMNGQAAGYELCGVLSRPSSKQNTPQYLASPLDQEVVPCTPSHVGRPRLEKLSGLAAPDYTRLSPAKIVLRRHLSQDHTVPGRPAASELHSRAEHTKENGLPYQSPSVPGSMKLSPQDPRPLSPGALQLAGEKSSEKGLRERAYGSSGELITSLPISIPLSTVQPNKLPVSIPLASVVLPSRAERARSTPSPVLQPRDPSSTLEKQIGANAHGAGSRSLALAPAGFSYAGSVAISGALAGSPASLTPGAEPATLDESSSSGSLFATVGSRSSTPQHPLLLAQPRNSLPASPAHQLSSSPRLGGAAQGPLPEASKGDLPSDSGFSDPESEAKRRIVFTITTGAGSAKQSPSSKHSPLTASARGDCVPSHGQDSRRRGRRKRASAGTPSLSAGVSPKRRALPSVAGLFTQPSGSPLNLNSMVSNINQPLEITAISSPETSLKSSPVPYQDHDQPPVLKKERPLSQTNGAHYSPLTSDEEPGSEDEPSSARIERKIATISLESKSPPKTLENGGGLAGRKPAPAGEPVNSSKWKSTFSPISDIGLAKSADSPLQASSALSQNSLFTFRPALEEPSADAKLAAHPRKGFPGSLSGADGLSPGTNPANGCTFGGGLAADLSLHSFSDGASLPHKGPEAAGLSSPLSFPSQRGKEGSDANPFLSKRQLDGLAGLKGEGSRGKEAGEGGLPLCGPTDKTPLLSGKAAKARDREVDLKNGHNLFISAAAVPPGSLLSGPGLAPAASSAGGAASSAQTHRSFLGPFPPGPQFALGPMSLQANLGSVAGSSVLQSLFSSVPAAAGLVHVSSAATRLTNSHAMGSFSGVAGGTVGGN
The target in assay [2] is T1, Histone-lysine N-methyltransferase, H3 lysine-79 specific. The assay is described as follows: Inhibition of recombinant human N-terminal GST-tagged DOT1L (1 to 420 residues) expressed in Escherichia coli BL21 (DE3) using nucleosome as substrate incubated for 1 hr in presence of [3H]-SAM by liquid scintillation counting method. Put shortly: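 GST-tagged DOT1L catalytic domain (1-420), expressed in E. coli BL21(DE3) and Ni-affinity purified, used at 125 nM. Compound added before SAM start; 1 hr at room temperature. Product captured on P81 filters, NaHCO3-washed, and counted by scintillation.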
Target sequence in this assay (Q8TEK3 whole entry, the tested form may be a part): as the sequence (Q8TEK3 whole entry, looked up, the tested form may be a part) above

Assay [3] has the same target. The assay is described as follows: Binding affinity to recombinant human N-terminal GST-tagged DOT1L (1 to 420 residues) expressed in Escherichia coli BL21 (DE3) assessed as increase in melting temperature at 100 uM incubated for 1 min by 1,8-ANS probe based thermal shift assay.
Target sequence in this assay (Q8TEK3 whole entry, looked up, the tested form may be a part): as above
In assay [4] the target is T2, Protein arginine N-methyltransferase 7 (Homo sapiens, UniProt Q9NVM4).
T2 sequence (Q9NVM4 whole entry): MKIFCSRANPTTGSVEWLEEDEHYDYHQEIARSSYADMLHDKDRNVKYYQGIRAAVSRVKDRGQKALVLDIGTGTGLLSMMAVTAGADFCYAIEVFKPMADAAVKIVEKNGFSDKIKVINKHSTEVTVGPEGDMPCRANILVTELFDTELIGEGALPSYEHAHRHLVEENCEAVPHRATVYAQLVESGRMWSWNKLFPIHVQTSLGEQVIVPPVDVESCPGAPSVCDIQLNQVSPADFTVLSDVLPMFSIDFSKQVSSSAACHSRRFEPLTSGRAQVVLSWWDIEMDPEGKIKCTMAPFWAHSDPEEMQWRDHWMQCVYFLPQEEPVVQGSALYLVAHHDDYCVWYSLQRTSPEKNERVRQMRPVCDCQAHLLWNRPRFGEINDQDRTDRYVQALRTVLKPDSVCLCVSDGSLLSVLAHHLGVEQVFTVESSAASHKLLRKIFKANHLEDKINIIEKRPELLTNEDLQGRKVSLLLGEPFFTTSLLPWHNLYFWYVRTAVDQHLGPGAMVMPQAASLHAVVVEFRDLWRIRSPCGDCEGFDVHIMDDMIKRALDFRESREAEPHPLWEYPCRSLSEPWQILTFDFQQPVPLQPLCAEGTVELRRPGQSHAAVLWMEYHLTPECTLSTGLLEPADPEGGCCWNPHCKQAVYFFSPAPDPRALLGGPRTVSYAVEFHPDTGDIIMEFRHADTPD
As to the kind of experiment: Inhibition of recombinant human PRMT7 using GST-GAR as substrate by hotspot assay.

Assay [5] concerns the target DNA (cytosine-5)-methyltransferase 1 (Homo sapiens, UniProt P26358). The assay is described as follows: Inhibition of recombinant human DNMT1 using poly(dl-dC) as substrate by hotspot assay.
The target of assay [6] is T3, Histone-lysine N-methyltransferase EHMT2 (Homo sapiens, UniProt Q96KQ7).
T3 sequence (Q96KQ7 whole entry): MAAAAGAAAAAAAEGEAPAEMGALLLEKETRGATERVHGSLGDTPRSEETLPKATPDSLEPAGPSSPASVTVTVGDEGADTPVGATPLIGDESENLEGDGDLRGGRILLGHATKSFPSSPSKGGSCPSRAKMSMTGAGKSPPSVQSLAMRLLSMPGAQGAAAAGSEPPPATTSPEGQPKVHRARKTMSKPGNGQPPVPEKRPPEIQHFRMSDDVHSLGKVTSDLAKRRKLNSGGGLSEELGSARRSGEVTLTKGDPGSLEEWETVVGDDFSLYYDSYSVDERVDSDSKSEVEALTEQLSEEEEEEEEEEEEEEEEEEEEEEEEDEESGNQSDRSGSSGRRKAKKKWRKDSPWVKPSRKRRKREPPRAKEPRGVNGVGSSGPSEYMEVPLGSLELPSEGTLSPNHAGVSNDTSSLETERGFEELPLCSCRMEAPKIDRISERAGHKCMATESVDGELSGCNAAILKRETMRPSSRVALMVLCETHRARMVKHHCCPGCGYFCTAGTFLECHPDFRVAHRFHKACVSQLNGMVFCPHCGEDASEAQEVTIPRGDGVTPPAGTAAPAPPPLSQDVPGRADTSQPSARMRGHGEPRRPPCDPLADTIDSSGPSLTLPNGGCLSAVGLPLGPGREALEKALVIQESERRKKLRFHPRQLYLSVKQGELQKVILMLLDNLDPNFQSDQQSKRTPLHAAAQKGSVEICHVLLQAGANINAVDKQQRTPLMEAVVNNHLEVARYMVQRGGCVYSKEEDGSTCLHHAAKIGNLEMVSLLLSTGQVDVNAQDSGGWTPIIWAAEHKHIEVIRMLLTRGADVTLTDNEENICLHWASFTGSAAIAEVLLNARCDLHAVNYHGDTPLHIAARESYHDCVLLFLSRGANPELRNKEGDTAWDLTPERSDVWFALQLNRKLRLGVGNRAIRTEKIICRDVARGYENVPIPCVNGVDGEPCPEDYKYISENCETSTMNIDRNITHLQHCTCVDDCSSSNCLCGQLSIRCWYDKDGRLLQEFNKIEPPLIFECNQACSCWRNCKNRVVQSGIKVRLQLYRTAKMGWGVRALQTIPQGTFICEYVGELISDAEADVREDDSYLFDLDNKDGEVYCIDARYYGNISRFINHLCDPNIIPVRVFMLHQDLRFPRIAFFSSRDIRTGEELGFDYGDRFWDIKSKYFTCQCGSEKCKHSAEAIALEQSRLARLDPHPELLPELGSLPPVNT
As to the kind of experiment: Inhibition of recombinant human G9a using histone H3 (1 to 21) as substrate by hotspot assay.

In assay [7] the target is Protein arginine N-methyltransferase 8 (Homo sapiens, UniProt Q9NR22). As to the kind of experiment: Inhibition of recombinant human PRMT8 using histone H4 as substrate by hotspot assay.
The target of assay [8] is T4, Histone-lysine N-methyltransferase SETD7 (Homo sapiens, UniProt Q8WTS6).
T4 sequence (Q8WTS6 whole entry): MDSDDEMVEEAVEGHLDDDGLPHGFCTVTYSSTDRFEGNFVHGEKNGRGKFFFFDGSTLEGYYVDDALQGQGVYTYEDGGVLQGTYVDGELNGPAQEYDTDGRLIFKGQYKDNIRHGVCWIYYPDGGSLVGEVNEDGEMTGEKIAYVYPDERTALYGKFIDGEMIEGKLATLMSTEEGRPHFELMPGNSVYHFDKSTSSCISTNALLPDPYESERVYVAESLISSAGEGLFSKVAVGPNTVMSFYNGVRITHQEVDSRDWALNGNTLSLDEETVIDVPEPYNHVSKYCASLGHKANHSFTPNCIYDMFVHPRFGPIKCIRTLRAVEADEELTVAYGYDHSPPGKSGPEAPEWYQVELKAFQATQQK
The assay is described as follows: Inhibition of recombinant human SET7/9 using core histone as substrate by hotspot assay.

Assay [9] deals with T1, Histone-lysine N-methyltransferase, H3 lysine-79 specific. The assay is described as follows: Inhibition of recombinant human N-terminal GST-tagged DOT1L (1 to 420 residues) expressed in Escherichia coli BL21 (DE3) using histone as substrate incubated for 1 hr by MTase-glo based luminescence assay.
Target sequence in this assay (Q8TEK3 whole entry, the tested form may be a part): as the sequence (Q8TEK3 whole entry, looked up, the tested form may be a part) above
The target of assay [10] is Protein arginine N-methyltransferase 5 (Homo sapiens, UniProt O14744). The assay is described as follows: Inhibition of recombinant human PRMT5 using histone H2A as substrate by hotspot assay.
Assay [11] deals with Protein arginine N-methyltransferase 3 (Homo sapiens, UniProt O60678). The assay is described as follows: Inhibition of recombinant human PRMT3 using histone H4 as substrate by hotspot assay.
The target of assay [12] is Histone-lysine N-methyltransferase EZH2 (Homo sapiens, UniProt Q15910). As to the kind of experiment: Inhibition of recombinant human EZH2 using core histone as substrate by hotspot assay.

Molecules are shown by their SMILES. The source made the active and inactive calls. No cut-off for these calls is given here.

Sequence of Protein arginine N-methyltransferase 5 (O14744 whole entry): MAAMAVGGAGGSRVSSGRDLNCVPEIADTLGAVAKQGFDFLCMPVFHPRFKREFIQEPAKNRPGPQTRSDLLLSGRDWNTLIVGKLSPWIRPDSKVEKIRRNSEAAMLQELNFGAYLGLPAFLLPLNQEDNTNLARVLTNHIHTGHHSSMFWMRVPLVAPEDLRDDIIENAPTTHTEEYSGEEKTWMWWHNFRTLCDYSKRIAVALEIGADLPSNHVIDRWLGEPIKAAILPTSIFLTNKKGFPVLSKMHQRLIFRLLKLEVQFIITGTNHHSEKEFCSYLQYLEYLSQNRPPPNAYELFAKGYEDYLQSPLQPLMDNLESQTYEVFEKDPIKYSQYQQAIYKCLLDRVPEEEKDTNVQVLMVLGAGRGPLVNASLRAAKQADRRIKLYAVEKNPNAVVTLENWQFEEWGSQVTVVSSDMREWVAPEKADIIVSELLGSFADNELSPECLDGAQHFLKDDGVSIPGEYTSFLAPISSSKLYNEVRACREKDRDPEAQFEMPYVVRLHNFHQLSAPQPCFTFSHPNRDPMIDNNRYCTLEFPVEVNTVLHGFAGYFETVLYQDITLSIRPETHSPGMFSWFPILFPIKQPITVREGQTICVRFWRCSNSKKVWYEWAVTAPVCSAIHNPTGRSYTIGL
Sequence of Protein arginine N-methyltransferase 8 (Q9NR22 whole entry): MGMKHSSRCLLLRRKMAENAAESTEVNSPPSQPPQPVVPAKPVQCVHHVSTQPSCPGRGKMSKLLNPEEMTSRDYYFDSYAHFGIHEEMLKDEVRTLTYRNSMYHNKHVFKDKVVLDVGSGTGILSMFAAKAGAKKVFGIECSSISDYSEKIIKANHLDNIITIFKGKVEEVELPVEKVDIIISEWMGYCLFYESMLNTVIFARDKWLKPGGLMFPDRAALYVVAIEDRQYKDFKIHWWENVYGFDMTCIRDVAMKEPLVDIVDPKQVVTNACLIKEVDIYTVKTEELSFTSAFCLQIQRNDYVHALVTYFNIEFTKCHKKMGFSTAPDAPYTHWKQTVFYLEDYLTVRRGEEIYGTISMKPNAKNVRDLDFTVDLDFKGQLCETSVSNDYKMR
Sequence of Histone-lysine N-methyltransferase EZH2 (Q15910 whole entry): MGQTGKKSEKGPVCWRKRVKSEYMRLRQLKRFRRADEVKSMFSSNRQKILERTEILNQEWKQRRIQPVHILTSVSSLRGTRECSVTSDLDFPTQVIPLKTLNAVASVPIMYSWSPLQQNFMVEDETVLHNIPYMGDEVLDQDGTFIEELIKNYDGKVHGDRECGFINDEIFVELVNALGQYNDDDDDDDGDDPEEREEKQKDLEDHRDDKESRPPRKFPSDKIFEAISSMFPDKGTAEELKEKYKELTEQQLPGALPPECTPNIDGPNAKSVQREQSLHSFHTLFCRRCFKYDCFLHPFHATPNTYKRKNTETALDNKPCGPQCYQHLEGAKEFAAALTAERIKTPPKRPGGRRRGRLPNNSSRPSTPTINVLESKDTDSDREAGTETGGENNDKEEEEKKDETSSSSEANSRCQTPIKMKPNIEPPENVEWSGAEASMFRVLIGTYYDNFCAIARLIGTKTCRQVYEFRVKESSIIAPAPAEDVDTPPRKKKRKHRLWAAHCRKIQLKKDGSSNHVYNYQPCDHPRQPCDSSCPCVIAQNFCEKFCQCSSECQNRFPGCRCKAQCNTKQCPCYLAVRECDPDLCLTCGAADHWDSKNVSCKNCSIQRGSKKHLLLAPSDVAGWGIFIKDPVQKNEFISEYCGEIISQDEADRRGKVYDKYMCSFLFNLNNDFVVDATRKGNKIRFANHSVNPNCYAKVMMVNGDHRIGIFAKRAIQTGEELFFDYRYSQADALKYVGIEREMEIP
Sequence of DNA (cytosine-5)-methyltransferase 1 (P26358 whole entry): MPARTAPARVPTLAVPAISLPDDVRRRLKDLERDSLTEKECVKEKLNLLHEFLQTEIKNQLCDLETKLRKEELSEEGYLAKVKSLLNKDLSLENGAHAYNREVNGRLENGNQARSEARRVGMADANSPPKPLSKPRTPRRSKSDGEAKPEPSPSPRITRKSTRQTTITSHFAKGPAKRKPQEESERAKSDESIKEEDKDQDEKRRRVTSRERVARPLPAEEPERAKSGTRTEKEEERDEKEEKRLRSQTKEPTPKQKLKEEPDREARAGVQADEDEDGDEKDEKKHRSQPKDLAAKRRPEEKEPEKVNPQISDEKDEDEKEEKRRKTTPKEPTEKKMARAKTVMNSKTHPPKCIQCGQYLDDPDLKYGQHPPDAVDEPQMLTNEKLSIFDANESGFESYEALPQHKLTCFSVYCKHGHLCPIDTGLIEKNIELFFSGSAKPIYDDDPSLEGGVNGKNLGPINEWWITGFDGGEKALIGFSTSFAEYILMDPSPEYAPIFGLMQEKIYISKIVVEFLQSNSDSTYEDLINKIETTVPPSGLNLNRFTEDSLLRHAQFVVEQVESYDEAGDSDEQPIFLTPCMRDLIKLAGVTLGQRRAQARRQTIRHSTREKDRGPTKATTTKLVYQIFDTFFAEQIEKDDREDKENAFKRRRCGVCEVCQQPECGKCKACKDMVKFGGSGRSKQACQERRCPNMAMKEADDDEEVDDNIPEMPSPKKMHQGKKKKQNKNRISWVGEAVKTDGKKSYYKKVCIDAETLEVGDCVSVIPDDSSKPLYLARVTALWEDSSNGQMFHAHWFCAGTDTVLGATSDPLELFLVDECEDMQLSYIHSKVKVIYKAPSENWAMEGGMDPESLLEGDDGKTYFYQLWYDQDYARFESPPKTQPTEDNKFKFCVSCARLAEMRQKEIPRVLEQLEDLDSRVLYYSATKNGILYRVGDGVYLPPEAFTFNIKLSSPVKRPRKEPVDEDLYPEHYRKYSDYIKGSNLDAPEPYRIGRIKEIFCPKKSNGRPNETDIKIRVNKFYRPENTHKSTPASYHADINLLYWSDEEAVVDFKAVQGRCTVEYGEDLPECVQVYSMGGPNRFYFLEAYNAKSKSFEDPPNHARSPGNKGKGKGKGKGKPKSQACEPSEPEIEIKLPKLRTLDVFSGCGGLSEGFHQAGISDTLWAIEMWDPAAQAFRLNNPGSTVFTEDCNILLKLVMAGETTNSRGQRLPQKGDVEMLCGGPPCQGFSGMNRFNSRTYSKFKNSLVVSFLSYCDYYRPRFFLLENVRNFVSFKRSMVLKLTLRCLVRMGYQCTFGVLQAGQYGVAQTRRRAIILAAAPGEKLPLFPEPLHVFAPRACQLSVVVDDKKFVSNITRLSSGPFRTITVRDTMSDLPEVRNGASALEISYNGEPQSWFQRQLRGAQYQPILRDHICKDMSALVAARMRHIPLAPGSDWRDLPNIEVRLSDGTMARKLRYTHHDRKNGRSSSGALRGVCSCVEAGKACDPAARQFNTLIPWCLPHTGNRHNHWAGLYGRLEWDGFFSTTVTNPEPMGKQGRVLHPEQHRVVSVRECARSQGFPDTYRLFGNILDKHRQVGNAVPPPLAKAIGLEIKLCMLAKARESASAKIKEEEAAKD

`O=C(Nc1ccn(CCCNCc2ccc3c(c2)OCO3)c(=O)n1)OCc1ccccc1`: the result in assay [1] was Active. Further, in assay [2], the IC50 is 677 µM.
As to `Nc1ncnc2c1ncn2[C@@H]1O[C@H](C(=O)N2CCC[C@H]2C(=O)OCc2ccccc2)[C@@H](O)[C@H]1O`, the result in [3] was Active. Further, the IC50 in [2] was found to be 85.3 µM.
As to `CC(C)(C)c1ccc(NC(=O)c2ncn(CC(=O)NCc3ccc4c(N)nccc4c3)n2)cc1`, the IC50 was 61.5 µM in assay [4] (read-out: IC50); “Not Active” in [5]; 61.4 µM in assay [6] (read-out: IC50); 53.6 µM in [7]; 79.8 µM in assay [8] (read-out: IC50); 19.5 µM in assay [9]. In addition, the IC50 in [10] (read-out: IC50) is 113 µM; in assay [11] (read-out: IC50), 25.3 µM; in assay [12] it was “Not Active”.
In the case of `CC(C)(C)c1ccc(NC(=O)c2ncn(CC(=O)NCc3ccc4c(c3)OCO4)n2)cc1`, in assay [9], the IC50 is 23.5 µM.
Turning to `CC(C)(C)c1ccc(NC(=O)c2ncn(CC(=O)NCc3ccc4[nH]ncc4c3)n2)cc1`, the IC50 result in assay [5] was “Not Active”; in assay [6] (read-out: IC50), > 250 µM; in [8], “Not Active”; in assay [9], 22.4 µM; in assay [10], “Not Active”; in assay [11], “Not Active”. In addition, the IC50 in [12] (read-out: IC50) was > 250 µM.
For `Nc1ncnc2c1ncn2[C@@H]1O[C@H](CNCc2ccc(-c3cc(C(F)(F)F)ccc3Cl)o2)[C@@H](O)[C@H]1O`, the result in assay [3] was Active. Further, in assay [2], the IC50 amounted to 32.4 µM.
For `Nc1ncnc2c1ncn2[C@@H]1O[C@H](CNCc2ccc(OCC(=O)Nc3nccs3)cc2)[C@@H](O)[C@H]1O` the same measures were “Active” and 90.4 µM.
The matching figures for `Nc1ncnc2c1ncn2[C@@H]1O[C@H](CNC(=O)[C@@H](N)Cc2ccc(C(F)(F)F)cc2)[C@@H](O)[C@H]1O`: “Active” and 168 µM.
As for `Cc1ccc(NC(=O)c2ncn(CC(=O)NCCn3cnc4[nH]ccc4c3=O)n2)cc1C`, the IC50 in [9] was determined as 138 µM.
On to `Cc1ccc(NC(=O)c2ncn(CC(=O)NCc3nc4ccccc4[nH]3)n2)cc1C`, for which, in [1], the outcome was Active. The IC50 in assay [2] is 130 µM.
On to `O=C(Cn1cnc(C(=O)NC2CCCCC2)n1)NCc1ccc2c(c1)OCO2`, for which the 50% inhibitory concentration (IC50) in assay [9] was > 100 µM.
`Nc1nccc2cc(CNC(=O)Cn3cnc(C(=O)NC4CCCCC4)n3)ccc12`: the concentration for half-maximal inhibition (IC50) result in [4] was “Not Active”; in [7], 94.9 µM; in [9] it was > 100 µM; in [10], “Not Active”; in assay [11], “Not Active”.
Take `O=C(Cn1cnc(C(=O)NC2CCCCC2)n1)NCc1ccc2[nH]ncc2c1`: the IC50 in assay [9] was > 100 µM.
As to `Cc1ccc(NC(=O)c2ncn(CC(=O)NCc3ccc4c(c3)OCO4)n2)cc1C`, the IC50 in assay [9] stood at 40.8 µM; in assay [2], 82.9 µM. Further, the outcome in [1] was Active.
On to `Cc1ccc(NC(=O)c2ncn(CC(=O)NCCn3ccc4c(N)ncnc43)n2)cc1C`, for which the IC50 in [5] (read-out: IC50) is > 250 µM; in [6], “Not Active”; in assay [8], “Not Active”; in assay [9], 10.9 µM; in assay [10] it was “Not Active”; in assay [11], “Not Active”. Also, the IC50 entry in assay [12] was “Not Active”.
Regarding `Nc1ncnc2c1ccn2CCNC(=O)Cn1cnc(C(=O)NC2CCCCC2)n1`, the IC50 in assay [9] is > 100 µM.
On to `Cc1ccc(NC(=O)c2ncn(CC(=O)NCc3ccc4[nH]ncc4c3)n2)cc1C`, for which the IC50 in [9] was 36.9 µM.
For the molecule `Cc1ccc(NC(=O)c2ncn(CC(=O)NCc3ccc4c(N)nccc4c3)n2)cc1C`, the IC50 in [4] (read-out: IC50) is 69.4 µM; in assay [7], 216 µM; in assay [9], 69.2 µM; in assay [10], “Not Active”; in assay [11], “Not Active”.
`Nc1ncnc2c1ncn2[C@@H]1O[C@H](CNC(=O)[C@@H](N)Cc2ccc(C(=O)c3ccccc3)cc2)[C@@H](O)[C@H]1O`: in assay [3], the result was Active. Besides, in [2], the IC50 came to 57 µM.
As for `Nc1ncnc2c1ncn2[C@@H]1O[C@H](CSCC[C@H](N)C(=O)O)[C@@H](O)[C@H]1O` [S-ADENOSYLHOMOCYSTEINE], the IC50 in assay [11] (read-out: IC50) worked out at 0.76 µM.
With `O=C(Nc1ccn(CCCN2CCC(c3ccccc3)CC2)c(=O)n1)OCc1ccccc1`, the result in [1] was Active. In addition, the IC50 in assay [2] was 710 µM.
Turning to `Nc1ncnc2c1ncn2[C@@H]1O[C@H](CNCc2ccc(OCc3ccccc3)cc2)[C@@H](O)[C@H]1O`, in assay [3], the result was Active. In addition, the IC50 in assay [2] turned out to be 120 µM.
In the case of `Cc1ccc2nc(NC(=O)c3ncn(CC(=O)NCc4ccc5c(c4)OCO5)n3)[nH]c2c1`, the IC50 in assay [9] was determined as 55.6 µM.
